ChEMBL document CHEMBL2417450, “Antitumor properties of substituted (αE)-α-(1H-indol-3-ylmethylene)benzeneacetic acids or amides” (Bioorg Med Chem, 2013)
Activity calls are given as the source filed them. The calls are words filed in the database; no cut-off is given here.

Tests used:
[1] = system: DU-145; assay: Increase in p21 protein expression in human DU145 cells at 1 uM after 72 hrs by Western blotting analysis; assay type: functional, cell-based
Summary of the method: (§1)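 DU145 cells were treated 72 h, rinsed in PBS and lysed in 2% SDS buffer (50 mM Tris-HCl pH 6.8, protease inhibitors, 2 mM orthovanadate, 1 mM NaF, 1 mM pyrophosphate). Protein was quantified by BCA, and equal protein was run on 10% SDS-PAGE and blotted to nitrocellulose. Blots were blocked in 5% milk TBS-Tween 0.1%, detected by ECL and normalized to β-actin. Results are mean SEM of three experiments, with Student's t test versus control.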

[2] = system: A549; assay: Cytotoxicity against human A549 cells assessed as cell viability after 72 hrs by MTT assay; assay type: functional, cell-based; settings: A549, 72 h
Summary of the method: (§2)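 Cells were grown at 37 °C in humidified 5% CO2/95% air. DU145 and A549 were kept in DMEM with 10% FCS, glutamine and nonessential amino acids. LNCaP, KB and M14 were kept in RPMI with 10% FCS, and Caco2 in MEM with 10% FCS. For the MTT assay, 1 × 10^4 cells were seeded per well and preincubated 24 h, then treated 72 h (DMSO ≤0.1%). MTT (0.5% in PBS) was added 4 h before the end, formazan was dissolved in DMSO, and OD was read at 550 nm. Triplicates were run.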

[3] = system: DU-145; assay: Effect on total AKT protein level in human DU145 cells at 1 uM after 72 hrs by Western blotting analysis; assay type: functional, cell-based; summary of the method: as §1
[4] = target: Glycogen synthase kinase-3 beta (Homo sapiens) (UniProt P49841); assay: Inhibition of GSK3beta phosphorylation at Ser9 in human DU145 cells at 1 uM after 72 hrs by Western blotting analysis; assay type: cell-based; settings: DU-145; summary of the method: as §1
[5] = system: DU-145; assay: Effect on total ERK1/2 protein level in human DU145 cells at 1 uM after 72 hrs by Western blotting analysis; assay type: functional, cell-based; summary of the method: as §1
[6] = system: LNCaP; assay: Cytotoxicity against human LNCAP cells assessed as cell viability after 72 hrs by MTT assay; assay type: functional, cell-based; summary of the method: as §2
[7] = system: DU-145; assay: Increase in p21 protein expression in human DU145 cells at 0.1 uM after 72 hrs by Western blotting analysis; assay type: functional, cell-based; settings: 1 uM, in the assay text read “1 uM” for “0.1 uM”; summary of the method: as §1
[8] = target: T1, AKT/p21CIP1 (Homo sapiens) (UniProt P38936+P31749); assay: Inhibition of AKT/p21CIP1 in human DU145 cells assessed as decrease in ratio of phosphorylated retinoblastoma level to unphosphorylated retinoblastoma level at 0.1 uM after 72 hrs by Western blotting analysis; assay type: cell-based; settings: DU-145, 1 uM, in the assay text read “1 uM” for “0.1 uM”
Summary of the method: (§3)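 DU145 cells were treated 72 h and lysed in 2% SDS buffer. Equal protein was resolved by SDS-PAGE and probed for phospho-Rb Ser249/Thr252, total Rb (1:200 each) and α-tubulin. Bands were visualized on autoradiography film and read densitometrically relative to α-tubulin. The p-Rb/Rb ratio was compared with control. Results are mean SEM of three experiments, with Student's t test.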

[9] = target: Glycogen synthase kinase-3 beta (Homo sapiens) (UniProt P49841); assay: Inhibition of GSK3beta phosphorylation at Ser9 in human DU145 cells at 0.1 uM after 72 hrs by Western blotting analysis; assay type: cell-based; settings: DU-145; summary of the method: as §1
[10] = system: M14; assay: Cytotoxicity against human M14 cells assessed as cell viability after 72 hrs by MTT assay; assay type: functional, cell-based; settings: M14, 72 h; summary of the method: as §2
[11] = target: T2, Mitogen-activated protein kinase; ERK1/ERK2 (Homo sapiens) (UniProt P27361+P28482); assay: Inhibition of ERK1/2 phosphorylation at Thr202/Tyr204 in human DU145 cells at 1 uM after 72 hrs by Western blotting analysis relative to control; assay type: cell-based; settings: DU-145; summary of the method: as §1
[12] = Cytotoxicity against human fibroblasts assessed as cell viability after 72 hrs by MTT assay relative to control; assay type: cell-based, Fibroblast; design: concentration or dose not given beside the values; settings: read-out: Activity
[13] = target: T1, AKT/p21CIP1 (Homo sapiens); assay: Inhibition of AKT/p21CIP1 in human DU145 cells assessed as decrease in ratio of phosphorylated retinoblastoma level to unphosphorylated retinoblastoma level at 1 uM after 72 hrs by Western blotting analysis; assay type: cell-based; settings: DU-145; summary of the method: as §3
[14] = system: DU-145; assay: Effect on total AKT protein level in human DU145 cells at 0.1 uM after 72 hrs by Western blotting analysis; assay type: functional, cell-based; summary of the method: as §1
[15] = target: T2, Mitogen-activated protein kinase; ERK1/ERK2 (Homo sapiens); assay: Inhibition of ERK1/2 phosphorylation at Thr202/Tyr204 in human DU145 cells at 0.1 uM after 72 hrs by Western blotting analysis relative to control; assay type: cell-based; settings: DU-145; summary of the method: as §1
[16] = system: DU-145; assay: Effect on total ERK1/2 protein level in human DU145 cells at 0.1 uM after 72 hrs by Western blotting analysis; assay type: functional, cell-based; summary of the method: as §1
[17] = system: KB; assay: Cytotoxicity against human KB cells assessed as cell viability after 72 hrs by MTT assay; assay type: functional, cell-based; summary of the method: as §2
[18] = system: DU-145; assay: Cytotoxicity against human DU145 cells assessed as cell viability after 72 hrs by MTT assay; assay type: functional, cell-based; settings: DU-145, 72 h; summary of the method: as §2
[19] = target: RAC-alpha serine/threonine-protein kinase (Homo sapiens) (UniProt P31749); assay: Inhibition of AKT phosphorylation at Ser473 in human DU145 cells at 1 uM after 72 hrs by Western blotting analysis relative to control; assay type: cell-based; settings: DU-145; summary of the method: as §1
[20] = target: RAC-alpha serine/threonine-protein kinase (Homo sapiens) (UniProt P31749); assay: Inhibition of AKT phosphorylation at Ser473 in human DU145 cells at 0.1 uM after 72 hrs by Western blotting analysis relative to control; assay type: cell-based; settings: DU-145; summary of the method: as §1
[21] = system: DU-145; assay: Decrease in total GSK3beta protein level in human DU145 cells at 0.1 uM after 72 hrs by Western blotting analysis; assay type: functional, cell-based; settings: 1 uM, in the assay text read “1 uM” for “0.1 uM”; summary of the method: as §1
[22] = system: DU-145; assay: Decrease in total GSK3beta protein level in human DU145 cells at 1 uM after 72 hrs by Western blotting analysis; assay type: functional, cell-based; summary of the method: as §1
[23] = system: Caco-2; assay: Cytotoxicity against human Caco2 cells assessed as cell viability after 72 hrs by MTT assay; assay type: functional, cell-based; settings: Caco-2, 72 h; summary of the method: as §2

Sequence of Glycogen synthase kinase-3 beta (Homo sapiens) (P49841 whole entry, looked up): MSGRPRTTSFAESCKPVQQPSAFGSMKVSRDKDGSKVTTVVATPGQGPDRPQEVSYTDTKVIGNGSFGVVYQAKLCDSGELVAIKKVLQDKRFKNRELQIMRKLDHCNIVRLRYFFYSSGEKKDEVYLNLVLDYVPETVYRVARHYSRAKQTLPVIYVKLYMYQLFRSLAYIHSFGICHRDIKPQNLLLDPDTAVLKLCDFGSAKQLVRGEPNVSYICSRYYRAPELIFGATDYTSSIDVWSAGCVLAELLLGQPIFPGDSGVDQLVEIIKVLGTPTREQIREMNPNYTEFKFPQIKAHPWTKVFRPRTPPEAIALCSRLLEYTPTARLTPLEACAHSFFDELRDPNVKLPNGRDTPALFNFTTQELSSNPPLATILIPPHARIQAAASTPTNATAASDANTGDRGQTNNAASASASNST
T2 sequence (P27361 whole entry, looked up): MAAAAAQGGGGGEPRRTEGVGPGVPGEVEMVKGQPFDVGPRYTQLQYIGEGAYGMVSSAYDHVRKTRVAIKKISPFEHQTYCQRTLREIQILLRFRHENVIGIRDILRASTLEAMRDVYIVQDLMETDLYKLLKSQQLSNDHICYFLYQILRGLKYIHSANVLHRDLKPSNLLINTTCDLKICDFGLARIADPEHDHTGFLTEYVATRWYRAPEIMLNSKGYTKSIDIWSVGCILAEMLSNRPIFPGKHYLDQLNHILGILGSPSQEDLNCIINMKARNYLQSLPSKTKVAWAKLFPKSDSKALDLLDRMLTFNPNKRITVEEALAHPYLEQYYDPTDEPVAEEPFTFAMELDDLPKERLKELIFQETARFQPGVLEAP
T2 sequence (P28482 whole entry, looked up): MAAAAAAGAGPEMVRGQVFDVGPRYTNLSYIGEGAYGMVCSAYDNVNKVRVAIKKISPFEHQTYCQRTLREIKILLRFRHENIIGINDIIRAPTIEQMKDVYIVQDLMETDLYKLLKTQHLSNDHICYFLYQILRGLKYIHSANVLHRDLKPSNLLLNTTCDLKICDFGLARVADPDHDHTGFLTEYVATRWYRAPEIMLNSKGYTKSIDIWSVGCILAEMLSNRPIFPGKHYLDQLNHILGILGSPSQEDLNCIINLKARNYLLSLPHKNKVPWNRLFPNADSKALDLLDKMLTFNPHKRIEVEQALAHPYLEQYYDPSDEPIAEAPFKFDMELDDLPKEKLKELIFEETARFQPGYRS
Sequence of RAC-alpha serine/threonine-protein kinase (Homo sapiens) (P31749 whole entry): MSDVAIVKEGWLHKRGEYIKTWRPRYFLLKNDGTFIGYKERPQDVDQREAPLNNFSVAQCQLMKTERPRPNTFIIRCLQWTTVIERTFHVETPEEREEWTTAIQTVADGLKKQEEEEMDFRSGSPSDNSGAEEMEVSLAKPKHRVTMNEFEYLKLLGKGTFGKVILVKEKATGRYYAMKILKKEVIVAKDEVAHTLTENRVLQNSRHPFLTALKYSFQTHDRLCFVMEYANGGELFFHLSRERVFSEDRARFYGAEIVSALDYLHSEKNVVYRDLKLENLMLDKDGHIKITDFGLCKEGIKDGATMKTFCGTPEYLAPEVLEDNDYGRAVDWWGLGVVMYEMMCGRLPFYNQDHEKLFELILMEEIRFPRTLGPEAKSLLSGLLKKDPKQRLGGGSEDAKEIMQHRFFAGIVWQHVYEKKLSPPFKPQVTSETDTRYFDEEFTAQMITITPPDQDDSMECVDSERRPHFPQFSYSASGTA

Compound	IC50 [2] [µM]	IC50 [6] [µM]	IC50 [10] [µM]	viability at 72 h [12] [%]	IC50 [17] [µM]	IC50 [18] [µM]	IC50 [23] [µM]	further results
COc1ccc(/C(=C\c2cn(C(C)=O)c3ccc(OCc4ccccc4)cc23)C(=O)O)cc1	> 100	85	> 100	85	> 100	0.91	–	Activity [1]: Active; Activity [3]: inactive; inhibition [4]: inactive; Activity [5]: inactive; Activity [7]: Active; inhibition [8]: Active; inhibition [9]: inactive; inhibition [11]: 40%; inhibition [13]: Active; Activity [14]: inactive; inhibition [15]: Active; Activity [16]: inactive; inhibition [19]: 20%; inhibition [20]: Active; Activity [21]: Active; Activity [22]: Active
CC(=O)n1cc(/C=C(/C(=O)O)c2ccc(OCc3ccccc3)cc2)c2cc(OCc3ccccc3)ccc21	44.1	77.7	58.2	85	43	1.41	–	–
O=C(O)/C(=C/c1c[nH]c2ccccc12)c1ccccc1	–	–	> 100	85	> 100	> 100	> 100	–
CC(=O)n1cc(/C=C(/C(=O)O)c2ccc3c(c2)OCO3)c2cc(OCc3ccccc3)ccc21	53.6	99.1	> 100	85	> 100	1.15	–	–
COc1ccc(/C(=C\c2c[nH]c3ccc(OCc4ccccc4)cc23)C(N)=O)cc1	–	–	> 100	85	> 100	39.8	> 100	–
O=C(O)/C(=C/c1c[nH]c2ccc(OCc3ccccc3)cc12)c1ccccc1	–	–	95.2	85	55.5	34.7	41.6	–
COc1cccc(/C(=C\c2cn(C(C)=O)c3ccc(OCc4ccccc4)cc23)C(=O)O)c1	45.2	65.1	> 100	85	> 100	1.08	–	–
COc1cc(OC)cc(/C(=C\c2cn(C(C)=O)c3ccc(OCc4ccccc4)cc23)C(=O)O)c1	26	26.1	94	85	30.4	0.88	–	–
COc1ccc(OC)c(/C(=C\c2cn(C(C)=O)c3ccc(OCc4ccccc4)cc23)C(=O)O)c1	54.5	44.1	87.1	85	> 100	0.83	–	–
COc1ccccc1/C(=C\c1cn(C(C)=O)c2ccc(OCc3ccccc3)cc12)C(=O)O	57.2	48.5	> 100	85	> 100	1.01	–	–
